Data set [1] is described as follows: Aggregation property of the compound in NMR buffer assessed as aggregate size at 500 uM by dynamic light scattering analysis. It counts as physicochemical. The method in brief: (§1)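 Dynamic light scattering in NMR buffer, samples filtered through 0.22 μm and centrifuged 5 min at 13 500 rpm before measurement. Autocorrelation accumulated 150 s at a 173° scattering angle, in replicates of 3–5, with water viscosity used in analysis; intensity or volume size distributions reported.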

For data set [2], the target named is T1, Rap guanine nucleotide exchange factor 3 (Homo sapiens) (UniProt O95398).
T1 sequence (whole entry): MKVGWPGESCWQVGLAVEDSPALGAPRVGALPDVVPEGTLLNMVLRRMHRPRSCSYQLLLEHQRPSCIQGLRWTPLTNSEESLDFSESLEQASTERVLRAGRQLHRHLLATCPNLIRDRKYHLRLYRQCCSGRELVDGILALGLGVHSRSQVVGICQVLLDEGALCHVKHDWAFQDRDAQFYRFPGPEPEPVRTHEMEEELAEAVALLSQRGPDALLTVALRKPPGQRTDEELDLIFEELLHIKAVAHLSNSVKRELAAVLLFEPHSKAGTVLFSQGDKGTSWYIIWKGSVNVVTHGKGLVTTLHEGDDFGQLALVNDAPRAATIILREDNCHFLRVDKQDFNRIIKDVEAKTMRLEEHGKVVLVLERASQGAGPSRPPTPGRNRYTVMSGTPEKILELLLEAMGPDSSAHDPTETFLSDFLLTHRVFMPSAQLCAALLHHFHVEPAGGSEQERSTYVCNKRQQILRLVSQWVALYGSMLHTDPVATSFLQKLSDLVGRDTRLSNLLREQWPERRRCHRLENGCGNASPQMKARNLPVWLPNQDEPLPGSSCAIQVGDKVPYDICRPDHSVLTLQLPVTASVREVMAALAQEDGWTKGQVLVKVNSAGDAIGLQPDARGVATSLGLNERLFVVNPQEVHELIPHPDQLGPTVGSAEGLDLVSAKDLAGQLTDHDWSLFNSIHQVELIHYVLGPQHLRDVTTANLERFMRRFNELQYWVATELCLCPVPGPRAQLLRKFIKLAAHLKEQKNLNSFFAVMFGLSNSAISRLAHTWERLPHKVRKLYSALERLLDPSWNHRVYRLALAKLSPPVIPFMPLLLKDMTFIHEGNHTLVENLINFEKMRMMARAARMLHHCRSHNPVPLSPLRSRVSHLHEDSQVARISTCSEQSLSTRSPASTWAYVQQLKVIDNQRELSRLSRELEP
The experiment in a line: Binding affinity to human EPAC1 cAMP binding domain (149 to 318 residues) assessed as peak size at 50 to 200 uM by dynamic light scattering analysis. The procedure, abridged:
as §1

Data set [3] in a line: Binding affinity to Triton-X 100 assessed as aggregate formation at 1:2 ratio of Triton-X 100 to compound by dynamic light scattering analysis. The method in brief: as §1
Data set [4] has as its target T1, Rap guanine nucleotide exchange factor 3 (Homo sapiens). As to the kind of experiment: Binding affinity to human EPAC1 cAMP binding domain (149 to 318 residues) assessed as peak size at 50 to 200 uM using aggregate form of compound by dynamic light scattering analysis. The procedure, abridged:
as §1

Data set [5] can be described thus: Aggregation property of the compound assessed as change in peak intensity by measuring concentration at which peak intensities deviated from the linear correlation by 1H-NMR analysis. Type of data set: physicochemical. The procedure, abridged: (§2)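 Line widths, chemical shifts and peak intensities tracked; CAC taken as the concentration where intensities deviate from linear dependence, or, for line width, the minimal concentration that increases peak width.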

A short description of data set [6]: Binding affinity to Triton-X 100 assessed as line broadening at 100 uM by 1H-NMR spectra analysis.
Data set [7] concerns the target T1, Rap guanine nucleotide exchange factor 3 (Homo sapiens). The experiment in a line: Binding affinity to human EPAC1 cAMP binding domain (149 to 318 residues) at 400 uM in presence of 0.1% triton X-100 by [15N-1H]HSQC spectroscopic analysis.
A short description of data set [8]: Binding affinity to Triton-X 100 assessed as intra-molecular cross relaxation at 100 uM by NOESY spectra analysis. The procedure, abridged:
(§3)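 2D NOESY and ROESY of 100 μM ESI with 0.025% Triton X-100 or 500 μM ESI with 0.05% Triton X-100; 2K × 512 complex points, 12 ppm spectral width centred at 4.7 ppm, intra- and intermolecular cross-peaks mapped.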

The nature of data set [9]: Binding affinity to Triton-X 100 assessed as inter-molecular cross relaxation at 100 uM by NOESY spectra analysis. The procedure, abridged: as §3
Data set [10] can be described thus: Aggregation property of the compound assessed as change in saturation transfer at 100 uM irradiated at 6.61 ppm by STD NMR spectra analysis. Type of data set: physicochemical. The method in brief: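 STD NMR, saturation by a train of 40 Gaussian pulses of 50 ms each; selective on-resonance irradiation at the stated ppm (TX at 7.48 ppm), off-resonance at 30 ppm, interleaved and subtracted by phase cycling. 32K points, 16 ppm width centred at 4.7 ppm, 256 scans, 16 dummy scans, 0.1 s recycle delay (~15 min); 3 Hz exponential line broadening.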

Data set [11] in a line: Aggregation property of the compound in NMR buffer assessed as diameter of aggregate at 500 uM by dynamic light scattering analysis. Type of data set: physicochemical. The procedure, abridged:
as §1

In data set [12] the target is T2, Albumin (Homo sapiens, UniProt P02768). As to the kind of experiment: Binding affinity to human serum albumin assessed as line broadening at 100 uM by 1D 1H NMR analysis.
For data set [13], the target named is T2, Albumin. The experiment in a line: Displacement of [13C]oleic acid from human serum albumin by CH-HSQC spectra analysis. The procedure, abridged: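 Fatty-acid-free recombinant HSA at 250 μM in sodium phosphate buffer (20 mM NaPO4, pH 7.6, 50 mM NaCl, D2O), 37 °C for 30 min. 13C-oleic acid (100 mM stock in DMSO-d6, warmed to 50 °C for 10 min) added to 1.5 mM, then 2 h at 37 °C. CH-HSQC at 298 K; loss of site-specific cross-peaks A–H scored.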

Data set [14] is described as follows: Reversible binding affinity to Triton-X 100 at dilution from 100 uM by 1H-NMR spectra analysis.
Data set [15] in a line: Binding affinity to Triton-X 100 assessed as line broadening at 100 to 300 uM by 1H-NMR analysis.
Data set [16] in a line: Binding affinity to Triton-X 100 assessed as aggregate formation at 1:1 ratio of Triton-X 100 to compound by dynamic light scattering analysis. The method in brief: as §1
The nature of data set [17]: Aggregation property of the compound assessed as change in chemical shift by 1H-NMR analysis. Type of data set: physicochemical. The method in brief: as §2
Data set [18] concerns the target T1, Rap guanine nucleotide exchange factor 3 (Homo sapiens). The experiment in a line: Binding affinity to human EPAC1 cAMP binding domain (149 to 318 residues) assessed as residue-dependent change in chemical shift at 100 uM using aggregate form of compound by [15N-1H]HSQC spectroscopic analysis.
Data set [19] addresses T2, Albumin. As to the kind of experiment: Displacement of dansylated arginine from human serum albumin by fluorescence assay. The conditions noted are these: read-out: Kd(app). The procedure, abridged: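 Competition of ligand against 100 μM dansyl-arginine (Sudlow site 1, 1:1 stoichiometry) bound to 2.5 μM HSA. Excitation 370 nm, emission 460 nm. Apparent Kd fitted by Wang's method using least squares, assuming no other ligand sites on HSA, so treated as a maximum apparent value.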

The structures appear in SMILES notation. Activity calls are given as the source filed them. The calls are words filed in the database; no cut-off is given here.

T2 sequence (P02768 whole entry): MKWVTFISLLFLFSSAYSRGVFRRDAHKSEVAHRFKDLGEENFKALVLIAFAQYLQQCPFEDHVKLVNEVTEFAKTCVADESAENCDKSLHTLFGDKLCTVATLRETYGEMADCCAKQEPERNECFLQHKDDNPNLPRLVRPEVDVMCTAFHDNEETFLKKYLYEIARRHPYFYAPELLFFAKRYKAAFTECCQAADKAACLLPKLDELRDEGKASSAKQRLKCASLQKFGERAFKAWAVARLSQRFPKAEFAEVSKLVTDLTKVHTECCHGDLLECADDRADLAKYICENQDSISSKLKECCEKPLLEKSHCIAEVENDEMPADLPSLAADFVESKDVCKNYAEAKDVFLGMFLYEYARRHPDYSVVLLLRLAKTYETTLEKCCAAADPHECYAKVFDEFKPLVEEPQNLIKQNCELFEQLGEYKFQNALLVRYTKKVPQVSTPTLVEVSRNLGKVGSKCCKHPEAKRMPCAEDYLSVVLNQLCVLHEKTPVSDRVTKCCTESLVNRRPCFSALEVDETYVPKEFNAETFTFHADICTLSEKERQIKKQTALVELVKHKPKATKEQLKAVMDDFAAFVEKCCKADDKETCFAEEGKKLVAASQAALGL

Regarding `CC(C)(C)c1cc(C(=O)/C(C#N)=N/Nc2cccc(Cl)c2)no1`, the Activity in [1] is 90 to 600 nm; in data set [2], less than 5 nm; in [4], 250 nm; in data set [5], 150 µM; in data set [10] it was “Not Active”; in data set [11], 250 nm. Moreover, the figures for the Activity entry (on Albumin [12]; on Albumin [13]; in [17]) were “Active”, “Active” and “Not Active”, respectively. The outcome in data set [3], in [6], in [7], in data set [8], in data set [9] and in data set [14] was Active. Moreover, the outcome in [15] and in data set [18] was Active. In data set [16], the result was inactive. Also, on Albumin [19], the Kd came to 0.23 µM.
